The IC50 is the concentration that inhibits the measured activity by half.

One experiment deals with CCRF-HSB-2. The experiment can be described thus: Antiproliferative effects on CCRF-HSB-2 (human leukemia) cells. In kind it is functional, cell-based. In short, it runs like this:
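CCRF-HSB-2 cells at 1.1 × 10⁵ cells/mL in RPMI 1640 + 10% FBS. Compound added in medium or PBS as serial 0.5 log₁₀ dilutions. Incubated 3 days at 37 °C, 5% CO₂. MTT then added for another 4 h; formazan solubilized in acidic DMF/SDS. A570 read against 690 nm reference. IC50 read graphically from dose-inhibition curve.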

A further experiment relates to Human alphaherpesvirus 1. The experiment can be described thus: Antiviral activity against herpes simplex virus-1 VR-3 strain in HEL ([…]) cells. It is filed as functional. The note with it: Human alphaherpesvirus 1, HEL; read-out: ED50 (the source's name). In short, it runs like this: (§1)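 Plaque reduction assay in HEL cells. Strains: HSV-1 VR-3, HSV-2 MS, HCMV AD 169. Run as described earlier.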

The next experiment has as its system Human alphaherpesvirus 2. The experiment can be described thus: Antiviral activity against herpes simplex virus-2 (HSV-2) Ms strain in HEL ([…]) cells. It is filed as functional. The note with it: Human alphaherpesvirus 2, HEL; read-out: ED50 (the source's name). In short, it runs like this: as §1
The subject of a further experiment is Human alphaherpesvirus 3. The experiment can be described thus: Antiviral activity against varicella zoster virus (VZV) Oka strain in HEL ([…]) cells. It is filed as functional. The note with it: Human alphaherpesvirus 3, HEL; read-out: ED50 (the source's name).
A further experiment concerns Human betaherpesvirus 5. The experiment can be described thus: Antiviral activity against human cytomegalovirus (HCMV) AD 169 strain HEL ([…]) cells. In kind it is functional. The note with it: Human betaherpesvirus 5, HEL; read-out: ED50 (the source's name). In outline: as §1

≈ marks a conversion by molar mass, not a printed value. Bounds are passed on as bounds.

In turn, `O=c1[nH]c(=O)n([C@@H]2S[C@H](CO)[C@@H](O)[C@@H]2O)cc1/C=C/Cl` gave a 50% inhibitory concentration (IC50) in the experiment on CCRF-HSB-2 above 100 µg/mL. For the same compound, the EC50 in the experiment on Human alphaherpesvirus 1 is 0.97 µg/mL (≈ 3.02 µM); in the experiment on Human alphaherpesvirus 2, 71 µg/mL (≈ 221 µM); in the experiment with Human alphaherpesvirus 3, above 50 µg/mL; in the experiment with Human betaherpesvirus 5, above 50 µg/mL.
As to `O=c1[nH]c(=O)n([C@H]2S[C@H](CO)[C@@H](O)[C@@H]2O)cc1I`, the IC50 in the experiment on CCRF-HSB-2 is above 100 µg/mL. Also, the EC50 in the experiment with Human alphaherpesvirus 1 is above 100 µg/mL; in the experiment with Human alphaherpesvirus 2, above 100 µg/mL; with Human alphaherpesvirus 3, above 50 µg/mL; with Human betaherpesvirus 5 it was above 50 µg/mL.
Compound `Nc1nc(O)c2ncn([C@@H]3S[C@H](CO)[C@@H](O)[C@@H]3O)c2n1` came in with an IC50 with CCRF-HSB-2 of 0.29 µg/mL (≈ 0.969 µM). The EC50 in the experiment with Human alphaherpesvirus 1 was determined as 0.49 µg/mL (≈ 1.64 µM); with Human alphaherpesvirus 2, 0.59 µg/mL (≈ 1.97 µM); with Human alphaherpesvirus 3, 0.11 µg/mL (≈ 0.368 µM); in the experiment on Human betaherpesvirus 5, 0.01 µg/mL (≈ 0.0334 µM).
The compound `Nc1nc(N)c2ncn([C@H]3S[C@H](CO)[C@@H](O)[C@@H]3O)c2n1` displayed an IC50 in the experiment with CCRF-HSB-2 above 100 µg/mL. Further, the EC50 is above 100 µg/mL in the experiment with Human alphaherpesvirus 1, above 100 µg/mL in the experiment with Human alphaherpesvirus 2, above 50 µg/mL in the experiment on Human alphaherpesvirus 3 and above 50 µg/mL in the experiment with Human betaherpesvirus 5.
On to `O=c1[nH]c(=O)n([C@H]2S[C@H](CO)[C@@H](O)[C@@H]2O)cc1/C=C/Cl`, for which the concentration for half-maximal inhibition (IC50) with CCRF-HSB-2 is above 100 µg/mL. The EC50 was above 100 µg/mL with Human alphaherpesvirus 1, above 100 µg/mL with Human alphaherpesvirus 2, above 50 µg/mL in the experiment with Human alphaherpesvirus 3 and above 50 µg/mL in the experiment with Human betaherpesvirus 5.
In the experiment with CCRF-HSB-2, `O=c1[nH]c(=O)n([C@@H]2S[C@H](CO)[C@@H](O)[C@@H]2O)cc1/C=C/Br` displayed an IC50 above 100 µg/mL. Moreover, the EC50 in the experiment with Human alphaherpesvirus 1 was 0.82 µg/mL (≈ 2.25 µM); in the experiment with Human alphaherpesvirus 2 it was 58 µg/mL (≈ 159 µM); in the experiment with Human alphaherpesvirus 3, 0.2 µg/mL (≈ 0.548 µM); in the experiment on Human betaherpesvirus 5 it was above 50 µg/mL.
For `O=c1[nH]c(=O)n([C@H]2S[C@H](CO)[C@@H](O)[C@@H]2O)cc1/C=C/Br`, in that order: above 100 µg/mL, above 100 µg/mL, above 100 µg/mL, above 50 µg/mL and above 50 µg/mL.
For `CCc1cn([C@H]2S[C@H](CO)[C@@H](O)[C@@H]2O)c(=O)[nH]c1=O`, in that order: above 100 µg/mL, above 100 µg/mL, above 100 µg/mL, above 50 µg/mL and above 50 µg/mL.
Take `Nc1ncnc2c1ncn2[C@H]1S[C@H](CO)[C@@H](O)[C@@H]1O`: the half-inhibitory concentration (IC50) in the experiment on CCRF-HSB-2 was above 100 µg/mL. Besides, the EC50 was above 100 µg/mL in the experiment with Human alphaherpesvirus 1, above 100 µg/mL in the experiment on Human alphaherpesvirus 2, above 50 µg/mL in the experiment with Human alphaherpesvirus 3 and above 50 µg/mL in the experiment with Human betaherpesvirus 5.
The compound `Cc1cn([C@@H]2S[C@H](CO)[C@@H](O)[C@@H]2O)c(=O)[nH]c1=O` showed an IC50 in the experiment with CCRF-HSB-2 above 100 µg/mL. Further, the EC50 in the experiment on Human alphaherpesvirus 1 amounted to 0.77 µg/mL (≈ 2.81 µM); with Human alphaherpesvirus 2, 4.6 µg/mL (≈ 16.8 µM); in the experiment with Human alphaherpesvirus 3, 6.6 µg/mL (≈ 24.1 µM); in the experiment with Human betaherpesvirus 5, 44 µg/mL (≈ 160 µM).
For `O=c1[nH]c(=O)n([C@@H]2S[C@H](CO)[C@@H](O)[C@@H]2O)cc1I`, in that order: above 100 µg/mL, 3.5 µg/mL (≈ 9.06 µM), 13.6 µg/mL (≈ 35.2 µM), 27.1 µg/mL (≈ 70.2 µM) and above 50 µg/mL.
For `Nc1ncnc2c1ncn2[C@@H]1S[C@H](CO)[C@@H](O)[C@@H]1O`, in that order: 14.8 µg/mL (≈ 52.2 µM), 18.4 µg/mL (≈ 64.9 µM), 13.5 µg/mL (≈ 47.7 µM), 1.85 µg/mL (≈ 6.53 µM) and 1.36 µg/mL (≈ 4.8 µM).
For `Cc1cn([C@H]2S[C@H](CO)[C@@H](O)[C@@H]2O)c(=O)[nH]c1=O`, in that order: 42 µg/mL (≈ 153 µM), above 100 µg/mL, above 100 µg/mL, above 50 µg/mL and above 50 µg/mL.
As for `CCc1cn([C@@H]2S[C@H](CO)[C@@H](O)[C@@H]2O)c(=O)[nH]c1=O`, the IC50 in the experiment with CCRF-HSB-2 was above 100 µg/mL. Besides, the EC50 was 0.43 µg/mL (≈ 1.49 µM) with Human alphaherpesvirus 1, 6.5 µg/mL (≈ 22.5 µM) with Human alphaherpesvirus 2, above 50 µg/mL with Human alphaherpesvirus 3 and above 50 µg/mL in the experiment with Human betaherpesvirus 5.
In the experiment on CCRF-HSB-2, `Nc1nc(N)c2ncn([C@@H]3S[C@H](CO)[C@@H](O)[C@@H]3O)c2n1` gave a half-maximal inhibitory concentration (IC50) of 0.2 µg/mL (≈ 0.67 µM). Also, the EC50 in the experiment with Human alphaherpesvirus 1 worked out at 0.52 µg/mL (≈ 1.74 µM); in the experiment on Human alphaherpesvirus 2 it was 0.4 µg/mL (≈ 1.34 µM); in the experiment on Human alphaherpesvirus 3, 0.11 µg/mL (≈ 0.369 µM); with Human betaherpesvirus 5 it was 0.022 µg/mL (≈ 0.0737 µM).
As to `Nc1nc2c(ncn2COCCO)c(=O)[nH]1` [ACYCLOVIR], the IC50 with CCRF-HSB-2 was above 100 µg/mL. Further, the EC50 is 0.14 µg/mL (≈ 0.622 µM) in the experiment with Human alphaherpesvirus 1, 0.23 µg/mL (≈ 1.02 µM) in the experiment on Human alphaherpesvirus 2 and 6.9 µg/mL (≈ 30.6 µM) in the experiment on Human betaherpesvirus 5.
For the compound `Nc1ccn([C@@H]2O[C@H](CO)[C@@H](O)[C@@H]2O)c(=O)n1` [CYTARABINE], in the experiment on CCRF-HSB-2, the IC50 amounted to 0.0086 µg/mL (≈ 0.0354 µM).
In the case of `Nc1nc2c(ncn2COC(CO)CO)c(=O)[nH]1` [GANCICLOVIR], in the experiment on CCRF-HSB-2, the midpoint of inhibition, the IC50, lay at 17 µg/mL (≈ 66.6 µM). Besides, the EC50 in the experiment on Human alphaherpesvirus 1 came to 0.016 µg/mL (≈ 0.0627 µM); in the experiment on Human alphaherpesvirus 2, 0.039 µg/mL (≈ 0.153 µM); in the experiment on Human alphaherpesvirus 3, 0.21 µg/mL (≈ 0.823 µM); in the experiment on Human betaherpesvirus 5 it was 0.21 µg/mL (≈ 0.823 µM).
`O=c1[nH]c(=O)n([C@@H]2O[C@H](CO)[C@@H](O)[C@@H]2O)cc1/C=C/Br` [SORIVUDINE]: the IC50 in the experiment with CCRF-HSB-2 was above 100 µg/mL. Also, the EC50 is 0.036 µg/mL (≈ 0.103 µM) in the experiment on Human alphaherpesvirus 1, 62 µg/mL (≈ 178 µM) with Human alphaherpesvirus 2, 0.0013 µg/mL (≈ 0.00372 µM) in the experiment on Human alphaherpesvirus 3 and above 50 µg/mL in the experiment with Human betaherpesvirus 5.
The matching figures for `Nc1ncnc2c1ncn2[C@@H]1O[C@H](CO)[C@@H](O)[C@@H]1O` [VIDARABINE]: 12.9 µg/mL (≈ 48.3 µM), 17.1 µg/mL (≈ 64 µM), 6.6 µg/mL (≈ 24.7 µM), 1.17 µg/mL (≈ 4.38 µM) and 6.45 µg/mL (≈ 24.1 µM).

For the origin of these results see ChEMBL document CHEMBL1130421, “A facile, alternative synthesis of 4'-thioarabinonucleosides and their biological activities” (J Med Chem, 1997).
